This is a sample that favours compounds with a hit; in the whole collection about 0.72% have one here.
mIAP block: blocks mouse intestinal alkaline phosphatase; purified mouse IAP, CDP-Star luminescence, 30 min; inhibition, % at 10 µM; 330,000 compounds, 0.2% hits; AID 2806;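 active means inhibition of at least 40% at 10 µM in the primary screen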
hIAP inh: human IAP inhibition; AID 2544; inhibition, % at 10 µM; purified IAP, CDP-Star luminescence, 30 min; 330,000 compounds, 0.12% hits;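 active means inhibition reaching a set limit with compound at 10 µM in the primary screen, cut at about 35% in these data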
Target sequence (P09923 whole entry, looked up): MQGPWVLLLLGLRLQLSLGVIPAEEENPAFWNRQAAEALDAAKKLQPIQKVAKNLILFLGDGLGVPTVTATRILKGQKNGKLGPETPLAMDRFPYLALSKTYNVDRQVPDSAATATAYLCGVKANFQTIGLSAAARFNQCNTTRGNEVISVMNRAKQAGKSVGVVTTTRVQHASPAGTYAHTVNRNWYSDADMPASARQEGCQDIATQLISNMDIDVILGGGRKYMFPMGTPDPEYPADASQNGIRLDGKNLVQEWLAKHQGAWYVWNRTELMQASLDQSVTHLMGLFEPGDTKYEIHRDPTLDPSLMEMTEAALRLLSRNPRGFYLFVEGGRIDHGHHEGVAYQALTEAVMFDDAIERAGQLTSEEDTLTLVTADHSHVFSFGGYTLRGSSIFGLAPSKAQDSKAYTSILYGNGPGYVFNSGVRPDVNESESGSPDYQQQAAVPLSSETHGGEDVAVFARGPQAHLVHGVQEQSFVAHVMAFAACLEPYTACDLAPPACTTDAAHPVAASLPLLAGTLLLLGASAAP
bIAP inh: intestinal alkaline phosphatase (bovine) inhibition; 190,000 tested, under 10 active; inhibition, % at 20 µM; purified bovine IAP, CDP-star luminescence, 30 min;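 active means over 50% inhibition of intestinal alkaline phosphatase at 20 µM in the single-dose screen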
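Incubation: 30 min reaction at room temperature / Material: purified bovine intestinal alkaline phosphatase (IAP) enzyme / Input: enzyme at 1/65,000,000 dilution / Dosing: 20 µM single dose / Signal: CDP-star luminescence signal / Reagent: CDP-star chemiluminescent phosphatase substrate, 30 µM final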
bIAP activator: intestinal alkaline phosphatase (bovine) activation; activation factor at 20 µM; AID 1016; 200,000 compounds, 0.17% hits; purified bovine IAP, CDP-star luminescence, 30 min; hits give high values; fold of DMSO-control signal, blank-subtracted;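 active means activation factor of 2 or more at 20 µM, a signal rise over negative controls twice the positive control's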
mIAP activ: mouse IAP activation. muIAP, CDP-Star luminescence, 30 min; hits give high values; 1 = vehicle-only enzyme signal, 0 = enzyme-free wells. activation factor at 10 µM. 330,000 compounds, 0.24% hits. AID 2805;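 active means activation factor of at least 2 at 20 µM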
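Assay system: mouse IAP enzyme; reagent: chemiluminescent substrate CDP-Star; dosing: test compounds delivered from DMSO solution; schedule: 30 min at room temperature; measured by: luminescence from enzymatic CDP-Star hydrolysis; controls: DMSO-only wells and no-enzyme negative control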
hIAP activ: human IAP activation. purified human IAP, CDP-Star luminescence, 30 min; hits give high values; 1 = vehicle-only enzyme, 0 = enzyme-free background. activation factor at 10 µM. 330,000 compounds, 0.16% hits;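 active means activation factor of the enzyme at least 2-fold when tested at 20 µM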
Large screens that a line does not name were inactive.

CCCN(c1ccc(OCC)cc1)S(=O)(=O)c1ccc2c(c1)NC(=O)CO2	none (no result: bIAP inh, bIAP activator)
COc1ccc(NC(=O)N(C)C[C@H]2Oc3ccc(NC(=O)Nc4ccc(C(F)(F)F)cc4)cc3C(=O)N([C@H](C)CO)C[C@@H]2C)cc1	mIAP activ 2.1 (no result: bIAP inh, bIAP activator)
Cc1nonc1OCCNc1ccc([N+](=O)[O-])cc1	bIAP activator 2.2
C[C@H](CO)N1C[C@H](C)[C@H](CN(C)Cc2ccccc2)Oc2ccc(NC(=O)Nc3ccc(F)cc3)cc2C1=O	mIAP activ 2.2 (no result: bIAP inh, bIAP activator)
Cn1c(=O)c2c(nc(N/N=C/c3ccco3)n2C)n(C)c1=O	bIAP activator 2.1
Cc1cc2nc3s/c(=C/c4ccc(-c5ccccc5C(=O)O)o4)c(=O)n3c2cc1C	none (no result: bIAP inh, bIAP activator)
CN(C)C(=O)CNC(=O)CN1C(=O)NC2(CCCc3sccc32)C1=O (stereo not given)	none (no result: bIAP inh, bIAP activator)
CC(=O)c1ccc(OCc2ccc(Oc3c(Cl)cccc3[N+](=O)[O-])cc2)cc1	hIAP activ 3.04
Cc1ccc(NC(=O)C2CCC(=O)N2)cc1C (stereo not given)	none
CCCCN(C(=O)c1ccc(-c2ccc([N+](=O)[O-])cc2)o1)c1c(N)n(CC(C)C)c(=O)[nH]c1=O	none (no result: bIAP inh, bIAP activator)
C[C@H](CO)N1C[C@H](C)[C@@H](CN(C)S(=O)(=O)c2cccs2)Oc2c(NC(=O)Nc3ccc4c(c3)OCO4)cccc2C1=O	none (no result: bIAP inh, bIAP activator)
O=C(NCC1CCN(c2ccc(S(=O)(=O)N3CCOCC3)cc2)CC1)Nc1ccccc1	mIAP activ 2.11 (no result: bIAP inh, bIAP activator)
CC1=C(C(=O)OCc2ccccc2)C(c2ccc(N(C)C)cc2)NC(=O)N1 (stereo not given)	bIAP activator 2.8
CCCCN1C(=O)C2(OCCCO2)c2cccc(C)c21	none (no result: bIAP inh, bIAP activator)
Cc1cc(C)c(S(=O)(=O)Nc2ccc(O)c(Sc3ncn[nH]3)c2)c(C)c1	mIAP block 69
CCCC(=O)Nc1ccc(C(=O)N/N=C/c2ccc([N+](=O)[O-])o2)cc1	mIAP block 40
Cc1ccc(NC(=O)C(Cc2ccccc2)NC(=O)OCc2ccccc2)cc1C (stereo not given)	mIAP activ 2.1
COc1cccc(N2CCN(C(=O)c3ccccc3SCC(=O)NCc3ccco3)CC2)c1	none (no result: bIAP inh, bIAP activator)
O=C1NC2(CCCCC2)C(=O)N1CC(=O)N(Cc1ccccc1)c1ccccc1	none (no result: bIAP inh, bIAP activator)
O=C(Nc1cccc(Cl)c1)N1CCN(C2c3ccccc3-c3ccccc32)CC1	mIAP activ 2.1 (no result: bIAP inh, bIAP activator)
O=C(CN1CCc2ccccc2C1)Nc1ccccc1C(F)(F)F	none (no result: bIAP inh, bIAP activator)
Cc1ccc(S(=O)(=O)Nc2ccc3c(c2)CC(=O)N([C@H](C)CO)C[C@@H](C)[C@H](CN(C)S(=O)(=O)c2ccccc2)O3)cc1	none (no result: bIAP inh, bIAP activator)
Cc1cc(=O)oc2c(C)c(OC(C)C(=O)Nc3ccc(N4CCC(C)CC4)cc3)ccc12 (stereo not given)	none (no result: bIAP inh, bIAP activator)
CC(C)CCNC(=O)c1ccc2c(SCC(=O)O)c3c(nc2c1)CCCC3	bIAP activator 2.4
Cc1ccc(NC(=O)c2cc(C)nc3ccccc23)c(C)c1	none (no result: bIAP inh, bIAP activator)
O=C(NC1CCCC1)C(c1ccccn1)N(Cc1ccc(F)cc1)C(=O)c1csnn1 (stereo not given)	none (no result: bIAP inh, bIAP activator)
Cc1ccc2c(c1)C1NC(=S)NC(C)(O2)C1C(=O)Nc1ccc(Cl)cc1 (stereo not given)	mIAP activ 2.02
Cc1ccc(OC(F)F)c(NC(=O)Nc2cccc(C(F)(F)F)c2)c1	mIAP activ 2.1
CCOc1ccccc1NC(=O)CCCNC(=O)c1ccc(Cl)cc1	none (no result: bIAP inh, bIAP activator)
Fc1ccc(CNC(=S)Nc2cccc(Cl)c2)cc1	mIAP activ 2.38
O=C(NC1CCCC1)c1sc(=S)n2c1[nH]c(=O)c1ccccc12	none
Cc1ccc(NC2=NC(C(=O)Nc3ccc(C)c(C)c3)CC(=O)N2)cc1 (stereo not given)	bIAP activator 2
CCCC1=NN2C(=N)/C(=C\c3cc(C)n(Cc4ccccc4)c3C)C(=O)N=C2S1	none (no result: bIAP inh, bIAP activator)
Cc1ccc(NC(=O)CCn2c(=O)c3cccn3c3ccccc32)cc1C	none (no result: bIAP inh, bIAP activator)
O=C(Cn1ccc2ccccc2c1=O)NCC(=O)Nc1ccc(F)cc1F	none (no result: bIAP inh, bIAP activator)
CCOC(=O)C1Nc2ccc(C(=O)O)cc2C2C=CCC12 (stereo not given)	none (no result: bIAP inh, bIAP activator)
Cc1noc(C)c1COC(=O)c1ccc(-c2nc3ccccc3s2)s1	mIAP block 42.2
O=C(Nc1ccccc1)Nc1ccc(Cl)c(S(=O)(=O)N2CCOCC2)c1	mIAP activ 2.82
O=C(NCc1cccnc1)Nc1cccc(C(F)(F)F)c1	none (no result: bIAP inh, bIAP activator)
O=C(Nc1nc(-c2ccco2)c(-c2ccco2)s1)c1cnccn1	mIAP block 44 (no result: bIAP inh, bIAP activator)
Cc1cccc(OCC(=O)Nc2ncn[nH]2)c1C	hIAP activ 2 (no result: bIAP inh, bIAP activator)
Cc1c(N(C)S(=O)(=O)c2cc(C(=O)NCC3CCCO3)ccc2Cl)c(=O)n(-c2ccccc2)n1C (stereo not given)	none (no result: bIAP inh, bIAP activator)
C=C(C)c1cccc(C(C)(C)NC(=O)NCCCN2CCCC2=O)c1	none
Cc1ccccc1NC(=O)CN1CCC(NC(=O)Nc2ccccc2)CC1	bIAP activator 2.3
Cc1cc(Cl)ccc1NC(=S)NCc1ccccc1Cl	mIAP activ 2.62
COc1ccc(O)c(/C=N/n2c(-c3ccco3)csc2=Nc2cccnc2)c1	none
O=C(CCC(=O)N(CC(=O)NC1CCCCC1)CC1CCCO1)Nc1nccs1 (stereo not given)	none
CCCC(=O)OCCNc1cc(Sc2nc3ccccc3[nH]2)c2nonc2c1[N+](=O)[O-]	bIAP activator 3.5
Cc1ccc2c(c1)C(c1ccccc1)CC(=O)O2 (stereo not given)	none (no result: bIAP inh, bIAP activator)
S=C(Nc1cc(Cl)cc(Cl)c1)NC1CCN(Cc2ccccc2)CC1	mIAP activ 3.2 (no result: bIAP inh, bIAP activator)
CC1=NN(c2ccc(C)cc2)C(=O)/C1=C/c1ccc(-c2cc([N+](=O)[O-])ccc2O)o1	none (no result: bIAP inh, bIAP activator)
CC(C)COc1ccc(CSCCNC(=S)Nc2ccccc2)cc1	mIAP activ 2.4
COCCn1c(N/N=C(C)/C=C/c2ccccc2)nc2c1c(=O)[nH]c(=O)n2C	bIAP activator 2.8 (no result: mIAP block, hIAP inh, mIAP activ, hIAP activ)
Cc1cc(=O)oc2cc(NC(=O)C(CCCN=C(N)N)NC(=O)OCc3ccccc3)ccc12 (stereo not given)	none (no result: bIAP inh, bIAP activator)
CCN(C(=O)CSc1nnnn1C)C1CCS(=O)(=O)C1 (stereo not given)	none (no result: bIAP inh, bIAP activator)
O=C(O)Cc1ccc(O)c(O)c1	mIAP block 60 (no result: bIAP inh, bIAP activator)
Cc1noc(C)c1C(=O)Nc1ccc(S(=O)(=O)N2CCC(C)CC2)cc1	mIAP block 51 (no result: bIAP inh, bIAP activator)
Cc1ccccc1NC(=O)c1nn(C)c2c1CS(=O)(=O)c1ccccc1-2	none (no result: bIAP inh, bIAP activator)
CN(CC(=O)Nc1ccccc1Sc1ccccc1)Cc1nc2ccccc2c(=O)[nH]1	none

Assay outcomes from PubChem.
